Laboratory results reported in article PMC3190670 (ChemMedChem, 2011).

Tested on: Bovine brain tubulin
Test: turbidimetric tubulin assembly
Format: biochemical, Bos taurus
Conditions: read-out: IC50 ± SD [μM]^[a]; 10 μM tubulin, glutamate buffer, GTP, 30°C, 20 min
Method in brief: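 Purified bovine brain tubulin was preincubated with varying test-compound concentrations in glutamate buffer at 30°C, then cooled to 0°C. GTP was added, and mixtures went into 0°C cuvettes and were warmed to 30°C. Assembly was followed turbidimetrically in a recording spectrophotometer. IC50 was the concentration that cut the extent of assembly by 50% after 20 min.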

Compound	IC50
COc1cc2oc(C(=O)c3cc(OC)c(OC)c(OC)c3)cc2cc1N [3g, (5-Amino-6-methoxybenzo[b]furan-2-yl)(3,4,5-trimethoxyphenyl)methanone]	1.4 ± 0.01 µM
COc1cc2oc(C(=O)c3cc(OC)c(OC)c(OC)c3)c(C)c2cc1N [3h, (5-Amino-3-methyl-6-methoxybenzo[b]furan-2-yl)(3,4,5-trimethoxyphenyl)methanone]	0.56 ± 0.08 µM
COc1cc(C(=O)c2cc3cc(N)cc(OC)c3o2)cc(OC)c1OC [3i, (5-Amino-7-methoxybenzo[b]furan-2-yl)(3,4,5-trimethoxyphenyl)methanone]	3.1 ± 0.2 µM
COc1cc(C(=O)c2oc3c(OC)cc(N)cc3c2C)cc(OC)c1OC [3j, (5-Amino-3-methyl-7-methoxybenzo[b]furan-2-yl)(3,4,5-trimethoxyphenyl)methanone]	1.6 ± 0.1 µM
C=C(Br)C(=O)Nc1cccc2oc(C(=O)c3cc(OC)c(OC)c(OC)c3)cc12 [4a, 2-Bromo-N-[2-(3,4,5-trimethoxybenzoyl)-1-benzo[b]furan-4-yl]acrylamide]	> 40 µM
